From ChEMBL document CHEMBL1255221, “Synthesis and evaluation of selected key methyl ether derivatives of vancomycin aglycon” (2010)
Values after ≈ are worked out from the molar mass of the structure shown.

What was measured:
Format in all cases: functional
Enterococcus faecalis [1] = test: Antimicrobial activity against vancomycin B-resistant Enterococcus faecalis ATCC 51299
How it was run: (§1)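 MIC measured in a microtiter plate-based antimicrobial assay, in μg/mL. VanA E. faecalis BM4166 is vancomycin- and teicoplanin-resistant; VanB E. faecalis ATCC 51299 is vancomycin-resistant and teicoplanin-sensitive. Both strains carry a vancomycin-inducible resistance pathway, switching from D-Ala-D-Ala to D-Ala-D-Lac cell-wall precursors on glycopeptide exposure.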

Staphylococcus aureus = test: Antimicrobial activity against Staphylococcus aureus ATCC 25923
Enterococcus faecalis [2] = test: Antimicrobial activity against vancomycin A-resistant Enterococcus faecalis BM 4166; how it was run: as §1

| Compound | MIC (Enterococcus faecalis [1]) | MIC (Staphylococcus aureus) | MIC (Enterococcus faecalis [2]) |
| --- | --- | --- | --- |
| CN[C@H](CC(C)C)C(=O)N[C@H]1C(=O)N[C@@H](CC(N)=O)C(=O)N[C@H]2C(=O)N[C@H]3C(=O)N[C@H](C(=O)N[C@@H](C(=O)O)c4cc(OC)cc(OC)c4-c4cc3ccc4OC)[C@H](O)c3ccc(c(Cl)c3)Oc3cc2cc(c3OC)Oc2ccc(cc2Cl)[C@H]1O | 2.5 µg/mL (≈ 2.08 µM) | 1.25 µg/mL (≈ 1.04 µM) | 80 µg/mL (≈ 66.7 µM) |
| CN[C@H](CC(C)C)C(=O)N[C@H]1C(=O)N[C@@H](CC(N)=O)C(=O)N[C@H]2C(=O)N[C@H]3C(=O)N[C@H](C(=O)N[C@@H](C(=O)OC)c4cc(OC)cc(OC)c4-c4cc3ccc4OC)[C@H](O)c3ccc(c(Cl)c3)Oc3cc2cc(c3OC)Oc2ccc(cc2Cl)[C@H]1O | 1.25 µg/mL (≈ 1.03 µM) | 1.25 µg/mL (≈ 1.03 µM) | 40 µg/mL (≈ 32.9 µM) |
| CN[C@@H](CC(C)C)C(=O)N[C@H]1C(=O)N[C@@H](CC(N)=O)C(=O)N[C@H]2C(=O)N[C@H]3C(=O)N[C@H](C(=O)N[C@@H](C(=O)O)c4cc(O)cc(O)c4-c4cc3ccc4O)[C@H](O)c3ccc(c(Cl)c3)Oc3cc2cc(c3O[C@@H]2O[C@H](CO)[C@@H](O)[C@H](O)[C@H]2O[C@H]2C[C@](C)(NCc3ccc(-c4ccc(Cl)cc4)cc3)[C@H](O)[C@H](C)O2)Oc2ccc(cc2Cl)[C@H]1O | 0.03 µg/mL (≈ 0.0182 µM) | 0.03 µg/mL (≈ 0.0182 µM) | 10 µg/mL (≈ 6.06 µM) |
| CN[C@H](CC(C)C)C(=O)N[C@H]1C(=O)N[C@@H](CC(N)=O)C(=O)N[C@H]2C(=O)N[C@H]3C(=O)N[C@H](C(=O)N[C@@H](C(=O)O)c4cc(OC)cc(OC)c4-c4cc3ccc4O)[C@H](O)c3ccc(c(Cl)c3)Oc3cc2cc(c3O)Oc2ccc(cc2Cl)[C@H]1O | 120 µg/mL (≈ 102 µM) | 10 µg/mL (≈ 8.53 µM) | 640 µg/mL (≈ 546 µM) |
| CN[C@H](CC(C)C)C(=O)N[C@H]1C(=O)N[C@@H](CC(N)=O)C(=O)N[C@H]2C(=O)N[C@H]3C(=O)N[C@H](C(=O)N[C@@H](C(=O)O)c4cc(OC)cc(O)c4-c4cc3ccc4OC)[C@H](O)c3ccc(c(Cl)c3)Oc3cc2cc(c3O)Oc2ccc(cc2Cl)[C@H]1O | 120 µg/mL (≈ 102 µM) | 10 µg/mL (≈ 8.53 µM) | 640 µg/mL (≈ 546 µM) |
| CN[C@H](CC(C)C)C(=O)N[C@H]1C(=O)N[C@@H](CC(N)=O)C(=O)N[C@H]2C(=O)N[C@H]3C(=O)N[C@H](C(=O)N[C@@H](C(=O)O)c4cc(OC)cc(OC)c4-c4cc3ccc4OC)[C@H](O)c3ccc(c(Cl)c3)Oc3cc2cc(c3O)Oc2ccc(cc2Cl)[C@H]1O | 10 µg/mL (≈ 8.43 µM) | – | 640 µg/mL (≈ 540 µM) |
| CN[C@H](CC(C)C)C(=O)N[C@H]1C(=O)N[C@@H](CC(N)=O)C(=O)N[C@H]2C(=O)N[C@H]3C(=O)N[C@H](C(=O)N[C@@H](C(=O)O)c4cc(O)cc(O)c4-c4cc3ccc4O)[C@H](O)c3ccc(c(Cl)c3)Oc3cc2cc(c3OC)Oc2ccc(cc2Cl)[C@H]1O | 40 µg/mL (≈ 34.5 µM) | 1.25 µg/mL (≈ 1.08 µM) | 240 µg/mL (≈ 207 µM) |
| CN[C@H](CC(C)C)C(=O)N[C@H]1C(=O)N[C@@H](CC(N)=O)C(=O)N[C@H]2C(=O)N[C@H]3C(=O)N[C@H](C(=O)N[C@H](C(=O)O)c4cc(O)cc(O)c4-c4cc3ccc4O)[C@H](O)c3ccc(c(Cl)c3)Oc3cc2cc(c3O)Oc2ccc(cc2Cl)[C@H]1O [VANCOMYCIN AGLYCON] | > 40 µg/mL | 0.6 µg/mL (≈ 0.525 µM) | > 100 µg/mL |
| CN[C@H](CC(C)C)C(=O)N[C@H]1C(=O)N[C@@H](CC(N)=O)C(=O)N[C@H]2C(=O)N[C@H]3C(=O)N[C@H](C(=O)N[C@H](C(=O)O)c4cc(O)cc(O)c4-c4cc3ccc4O)[C@H](O)c3ccc(c(Cl)c3)Oc3cc2cc(c3O[C@@H]2O[C@H](CO)[C@@H](O)[C@H](O)[C@H]2O[C@H]2C[C@](C)(N)[C@H](O)[C@H](C)O2)Oc2ccc(cc2Cl)[C@H]1O [VANCOMYCIN] | 120 µg/mL (≈ 82.8 µM) | – | 2000 µg/mL (≈ 1380 µM) |
